Test results as given in ChEMBL document CHEMBL5058577, “EUbOPEN Chemogenomics Library 2 (Multiplex)” (2022).

System: Fibroblast
Assay: Multiplex assay against human fibroblast
Assay type: toxicity, cell-based
How it was run: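 Compound was added to live cells that had been stained at seeding with Hoechst33342, BioTracker Green Microtubule Cytoskeleton Dye, MitoTracker Red and Annexin V Alexa Fluor 680, and imaging followed on a CQ1 microscope at 37°C and 5% CO2. CellPathfinder machine-learning gating divided cells into Hoechst high-intensity objects or normal cells, normal cells into healthy, pyknosed or fragmented nuclei, and pyknosed cells into mitotic or apoptotic. Tubulin, mitochondrial-mass and membrane-permeability phenotypes are per cents of healthy-nucleus cells.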

[1] = 12 h, 1 µM, compound concentration 1 uM, replicate 1
[2] = 12 h, 1 µM, compound concentration 1 uM, replicate 2
[3] = 12 h, 10 µM, compound concentration 10 uM, replicate 1
[4] = 12 h, 10 µM, compound concentration 10 uM, replicate 2
[5] = 24 h, 1 µM, compound concentration 1 uM, replicate 1
[6] = 24 h, 1 µM, compound concentration 1 uM, replicate 2
[7] = 24 h, 10 µM, compound concentration 10 uM, replicate 1
[8] = 24 h, 10 µM, compound concentration 10 uM, replicate 2
[9] = 48 h, 1 µM, compound concentration 1 uM, replicate 1
[10] = 48 h, 1 µM, compound concentration 1 uM, replicate 2
[11] = 48 h, 10 µM, compound concentration 10 uM, replicate 1
[12] = 48 h, 10 µM, compound concentration 10 uM, replicate 2

With Cc1noc(-c2ccc(-c3ccc(CC(=O)O)cc3)cc2)c1NC(=O)O[C@H](C)c1ccccc1Cl the “Population Apoptotic (%)” value [1] was 22%, the “Population Fragmented Nuclei (%)” value [1] was 14% and the “Population Healthy Nuclei (%)” value [1] was 77%. For the same compound, the “Population Hoechst High Intensity Objects (%)” value [1] was 0%, the “Population Membrane Permeable-Phenotype (%)” value [1] was 0% and the “Population Mitochondria Different-Phenotype (%)” value [1] was 1%. For the same compound, the “Population Mitotic Cells (%)” value [1] was 77%, the “Population Normal (%)” value [1] was 100% and the “Population Pyknosed Nuclei (%)” value [1] was 8%. The “Population Tubulin-Different-Phenotype (%)” value [1] was 10%, the “Total Cell Count” value [1] was 106 and the “Population Apoptotic (%)” value [2] was 58%. For the same compound, the “Population Fragmented Nuclei (%)” value [2] was 21%, the “Population Healthy Nuclei (%)” value [2] was 60% and the “Population Hoechst High Intensity Objects (%)” value [2] was 5%. The “Population Membrane Permeable-Phenotype (%)” value [2] was 5%, the “Population Mitochondria Different-Phenotype (%)” value [2] was 2% and the “Population Mitotic Cells (%)” value [2] was 41%. For the same compound, the “Population Normal (%)” value [2] was 95%, the “Population Pyknosed Nuclei (%)” value [2] was 18% and the “Population Tubulin-Different-Phenotype (%)” value [2] was 26%. For the same compound, the “Total Cell Count” value [2] was 140, the “Population Apoptotic (%)” value [3] was 40% and the “Population Fragmented Nuclei (%)” value [3] was 20%. For the same compound, the “Population Healthy Nuclei (%)” value [3] was 62%, the “Population Hoechst High Intensity Objects (%)” value [3] was 1% and the “Population Membrane Permeable-Phenotype (%)” value [3] was 1%. For the same compound, the “Population Mitochondria Different-Phenotype (%)” value [3] was 6%, the “Population Mitotic Cells (%)” value [3] was 60% and the “Population Normal (%)” value [3] was 98%. The “Population Pyknosed Nuclei (%)” value [3] was 17%, the “Population Tubulin-Different-Phenotype (%)” value [3] was 31% and the “Total Cell Count” value [3] was 119. For the same compound, the “Population Apoptotic (%)” value [4] was 29%, the “Population Fragmented Nuclei (%)” value [4] was 17% and the “Population Healthy Nuclei (%)” value [4] was 45%. For the same compound, the “Population Hoechst High Intensity Objects (%)” value [4] was 6%, the “Population Membrane Permeable-Phenotype (%)” value [4] was 2% and the “Population Mitochondria Different-Phenotype (%)” value [4] was 10%. The “Population Mitotic Cells (%)” value [4] was 70%, the “Population Normal (%)” value [4] was 93% and the “Population Pyknosed Nuclei (%)” value [4] was 36%. The “Population Tubulin-Different-Phenotype (%)” value [4] was 57%, the “Total Cell Count” value [4] was 90 and the “Population Apoptotic (%)” value [5] was 20%. For the same compound, the “Population Fragmented Nuclei (%)” value [5] was 16%, the “Population Healthy Nuclei (%)” value [5] was 78% and the “Population Hoechst High Intensity Objects (%)” value [5] was 0%. The “Population Membrane Permeable-Phenotype (%)” value [5] was 0%, the “Population Mitochondria Different-Phenotype (%)” value [5] was 1% and the “Population Mitotic Cells (%)” value [5] was 80%. The “Population Normal (%)” value [5] was 100%, the “Population Pyknosed Nuclei (%)” value [5] was 4% and the “Population Tubulin-Different-Phenotype (%)” value [5] was 10%. For the same compound, the “Total Cell Count” value [5] was 102, the “Population Apoptotic (%)” value [6] was 52% and the “Population Fragmented Nuclei (%)” value [6] was 30%. The “Population Healthy Nuclei (%)” value [6] was 57%, the “Population Hoechst High Intensity Objects (%)” value [6] was 2% and the “Population Membrane Permeable-Phenotype (%)” value [6] was 1%. The “Population Mitochondria Different-Phenotype (%)” value [6] was 7%, the “Population Mitotic Cells (%)” value [6] was 47% and the “Population Normal (%)” value [6] was 97%. For the same compound, the “Population Pyknosed Nuclei (%)” value [6] was 12%, the “Population Tubulin-Different-Phenotype (%)” value [6] was 28% and the “Total Cell Count” value [6] was 161. The “Population Apoptotic (%)” value [7] was 50%, the “Population Fragmented Nuclei (%)” value [7] was 20% and the “Population Healthy Nuclei (%)” value [7] was 68%. For the same compound, the “Population Hoechst High Intensity Objects (%)” value [7] was 1%, the “Population Membrane Permeable-Phenotype (%)” value [7] was 0% and the “Population Mitochondria Different-Phenotype (%)” value [7] was 7%. The “Population Mitotic Cells (%)” value [7] was 50%, the “Population Normal (%)” value [7] was 98% and the “Population Pyknosed Nuclei (%)” value [7] was 11%. The “Population Tubulin-Different-Phenotype (%)” value [7] was 29%, the “Total Cell Count” value [7] was 122 and the “Population Apoptotic (%)” value [8] was 32%. For the same compound, the “Population Fragmented Nuclei (%)” value [8] was 26%, the “Population Healthy Nuclei (%)” value [8] was 41% and the “Population Mitochondria Different-Phenotype (%)” value [8] was 10%. For the same compound, the “Population Mitotic Cells (%)” value [8] was 67%, the “Population Pyknosed Nuclei (%)” value [8] was 31% and the “Population Tubulin-Different-Phenotype (%)” value [8] was 65%. For the same compound, the “Total Cell Count” value [8] was 98, the “Population Apoptotic (%)” value [9] was 44% and the “Population Fragmented Nuclei (%)” value [9] was 18%. The “Population Healthy Nuclei (%)” value [9] was 73%, the “Population Hoechst High Intensity Objects (%)” value [9] was 1% and the “Population Membrane Permeable-Phenotype (%)” value [9] was 1%. The “Population Mitochondria Different-Phenotype (%)” value [9] was 1%, the “Population Mitotic Cells (%)” value [9] was 55% and the “Population Normal (%)” value [9] was 98%. For the same compound, the “Population Pyknosed Nuclei (%)” value [9] was 8%, the “Population Tubulin-Different-Phenotype (%)” value [9] was 16% and the “Total Cell Count” value [9] was 112. For the same compound, the “Population Apoptotic (%)” value [10] was 60%, the “Population Fragmented Nuclei (%)” value [10] was 35% and the “Population Healthy Nuclei (%)” value [10] was 55%. For the same compound, the “Population Hoechst High Intensity Objects (%)” value [10] was 2%, the “Population Membrane Permeable-Phenotype (%)” value [10] was 5% and the “Population Mitochondria Different-Phenotype (%)” value [10] was 3%. The “Population Mitotic Cells (%)” value [10] was 40%, the “Population Normal (%)” value [10] was 97% and the “Population Tubulin-Different-Phenotype (%)” value [10] was 25%. The “Total Cell Count” value [10] was 171, the “Population Apoptotic (%)” value [11] was 23% and the “Population Fragmented Nuclei (%)” value [11] was 30%. For the same compound, the “Population Healthy Nuclei (%)” value [11] was 55%, the “Population Hoechst High Intensity Objects (%)” value [11] was 4% and the “Population Membrane Permeable-Phenotype (%)” value [11] was 2%. The “Population Mitochondria Different-Phenotype (%)” value [11] was 4%, the “Population Mitotic Cells (%)” value [11] was 76% and the “Population Normal (%)” value [11] was 95%. The “Population Pyknosed Nuclei (%)” value [11] was 13%, the “Population Tubulin-Different-Phenotype (%)” value [11] was 35% and the “Total Cell Count” value [11] was 133. The “Population Apoptotic (%)” value [12] was 39%, the “Population Fragmented Nuclei (%)” value [12] was 40% and the “Population Healthy Nuclei (%)” value [12] was 37%. The “Population Hoechst High Intensity Objects (%)” value [12] was 2%, the “Population Membrane Permeable-Phenotype (%)” value [12] was 0% and the “Population Mitochondria Different-Phenotype (%)” value [12] was 10%. For the same compound, the “Population Mitotic Cells (%)” value [12] was 60%, the “Population Normal (%)” value [12] was 97% and the “Population Pyknosed Nuclei (%)” value [12] was 22%. For the same compound, the “Population Tubulin-Different-Phenotype (%)” value [12] was 69% and the “Total Cell Count” value [12] was 107.
